In assay [1] the target is T1, Fatty-acid amide hydrolase 1 (Rattus norvegicus, UniProt P97612).
T1 sequence (P97612 whole entry): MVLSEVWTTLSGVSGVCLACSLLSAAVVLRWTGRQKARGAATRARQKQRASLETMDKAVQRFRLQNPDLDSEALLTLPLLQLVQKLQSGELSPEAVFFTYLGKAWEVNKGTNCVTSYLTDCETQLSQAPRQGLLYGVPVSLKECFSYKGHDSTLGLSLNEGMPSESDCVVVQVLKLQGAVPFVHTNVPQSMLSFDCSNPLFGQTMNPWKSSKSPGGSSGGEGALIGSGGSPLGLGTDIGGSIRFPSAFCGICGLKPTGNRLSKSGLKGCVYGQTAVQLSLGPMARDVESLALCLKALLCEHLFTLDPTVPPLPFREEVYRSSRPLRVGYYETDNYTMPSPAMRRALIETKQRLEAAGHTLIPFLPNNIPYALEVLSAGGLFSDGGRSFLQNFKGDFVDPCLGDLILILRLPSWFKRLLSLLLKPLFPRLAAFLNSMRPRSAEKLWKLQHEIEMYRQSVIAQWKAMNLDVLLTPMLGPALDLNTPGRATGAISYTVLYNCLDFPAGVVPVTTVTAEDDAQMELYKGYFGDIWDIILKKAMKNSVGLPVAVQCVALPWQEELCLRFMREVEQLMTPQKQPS
Put plainly: Inhibition of rat recombinant FAAH expressed in Escherichia coli using [14C]oleamide as substrate assessed as oleic acid formation by Dixon plot analysis.

For assay [2], the species on record is Mus musculus. Put plainly: Selectivity ratio of IC50 for mouse brain KIAA1363 to mouse brain FAAH.
The species entered for assay [3] is Mus musculus. Put plainly: Selectivity ratio of IC50 for mouse brain MAGL to mouse brain FAAH.
For assay [4], the species on record is Mus musculus. Put plainly: Selectivity ratio of IC50 for mouse brain ABHD6 to mouse brain FAAH.
Assay [5] deals with T2, Neutral cholesterol ester hydrolase 1 (Mus musculus, UniProt Q8BLF1).
T2 sequence (Q8BLF1 whole entry): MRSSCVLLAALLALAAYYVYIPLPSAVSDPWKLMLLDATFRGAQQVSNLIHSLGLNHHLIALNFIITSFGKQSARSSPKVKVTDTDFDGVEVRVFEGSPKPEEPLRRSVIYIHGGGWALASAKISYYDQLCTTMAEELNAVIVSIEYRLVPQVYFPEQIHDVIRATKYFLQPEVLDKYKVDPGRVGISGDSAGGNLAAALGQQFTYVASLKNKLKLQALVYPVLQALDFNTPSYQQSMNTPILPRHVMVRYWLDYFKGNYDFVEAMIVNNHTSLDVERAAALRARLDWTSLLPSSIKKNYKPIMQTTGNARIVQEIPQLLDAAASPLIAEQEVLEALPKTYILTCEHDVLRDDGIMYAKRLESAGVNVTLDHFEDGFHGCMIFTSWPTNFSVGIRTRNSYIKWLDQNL
Put plainly: Inhibition of mouse brain KIAA1363 incubated for 10 mins prior to rhodamine-tagged fluorophosphonate addition measured after 10 mins by SDS-PAGE. An outline of the steps: (§1)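 Mouse brain tissue was Dounce-homogenized in PBS pH 7.5, cleared at 1,400 g for 5 min, then split at 64,000 g for 45 min into soluble and membrane fractions. Proteome at 1 mg/mL in PBS was preincubated with inhibitor from DMSO stock for 10 min, then exposed to FP-rhodamine at 100 nM for 10 min at 25 °C. Gel bands were scanned and integrated relative to a DMSO control. IC50 came from dose-response curves, three trials per concentration.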

Assay [6] deals with T3, Monoacylglycerol lipase ABHD6 (Mus musculus, UniProt Q8R2Y0).
T3 sequence (Q8R2Y0 whole entry): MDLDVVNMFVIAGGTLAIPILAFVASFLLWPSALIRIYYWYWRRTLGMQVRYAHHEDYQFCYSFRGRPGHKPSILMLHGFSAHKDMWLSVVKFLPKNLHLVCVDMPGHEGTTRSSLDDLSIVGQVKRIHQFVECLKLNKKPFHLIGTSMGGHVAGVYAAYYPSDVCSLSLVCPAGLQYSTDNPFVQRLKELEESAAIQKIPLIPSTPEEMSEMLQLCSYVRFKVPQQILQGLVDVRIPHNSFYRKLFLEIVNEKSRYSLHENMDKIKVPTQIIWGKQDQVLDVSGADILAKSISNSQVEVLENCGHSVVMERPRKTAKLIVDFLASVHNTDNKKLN
Put plainly: Inhibition of mouse brain ABHD6 incubated for 10 mins prior to rhodamine-tagged fluorophosphonate addition measured after 10 mins by SDS-PAGE. Format: tissue-based. The procedure, abridged: as §1

Assay [7] deals with T4, Fatty-acid amide hydrolase 1 (Mus musculus, UniProt O08914).
T4 sequence (O08914 whole entry): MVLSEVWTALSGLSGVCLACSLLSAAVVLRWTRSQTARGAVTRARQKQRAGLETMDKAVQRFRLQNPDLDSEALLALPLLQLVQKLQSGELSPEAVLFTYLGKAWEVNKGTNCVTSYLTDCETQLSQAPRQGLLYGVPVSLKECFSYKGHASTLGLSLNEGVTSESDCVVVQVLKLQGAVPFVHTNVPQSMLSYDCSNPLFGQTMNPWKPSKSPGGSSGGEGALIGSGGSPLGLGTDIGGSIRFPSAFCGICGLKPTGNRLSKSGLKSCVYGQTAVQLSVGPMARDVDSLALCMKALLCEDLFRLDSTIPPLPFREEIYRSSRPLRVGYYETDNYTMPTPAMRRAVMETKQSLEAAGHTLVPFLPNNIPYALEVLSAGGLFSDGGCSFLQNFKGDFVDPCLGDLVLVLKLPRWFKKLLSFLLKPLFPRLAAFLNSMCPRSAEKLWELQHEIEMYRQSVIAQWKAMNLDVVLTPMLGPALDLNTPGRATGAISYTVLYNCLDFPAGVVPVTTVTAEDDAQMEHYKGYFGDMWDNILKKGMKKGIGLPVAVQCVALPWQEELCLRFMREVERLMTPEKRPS
Briefly: Inhibition of mouse brain FAAH incubated for 10 mins prior to rhodamine-tagged fluorophosphonate addition measured after 10 mins by SDS-PAGE. An outline of the steps: as §1

In the next assay the target is T5, Monoglyceride lipase (Mus musculus, UniProt O35678).
T5 sequence (O35678 whole entry): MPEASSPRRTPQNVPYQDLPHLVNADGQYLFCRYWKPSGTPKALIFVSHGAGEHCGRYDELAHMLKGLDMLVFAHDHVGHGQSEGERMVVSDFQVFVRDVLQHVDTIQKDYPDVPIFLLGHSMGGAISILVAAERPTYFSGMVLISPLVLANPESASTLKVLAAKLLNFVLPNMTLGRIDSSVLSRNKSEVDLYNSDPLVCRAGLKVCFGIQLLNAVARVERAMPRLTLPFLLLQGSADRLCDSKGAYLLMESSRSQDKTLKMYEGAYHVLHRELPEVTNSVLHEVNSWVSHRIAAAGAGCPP
Put plainly: Inhibition of mouse brain MAGL incubated for 10 mins prior to rhodamine-tagged fluorophosphonate addition measured after 10 mins by SDS-PAGE. The procedure, abridged: as §1

Assay [8] addresses T6, Fatty-acid amide hydrolase 1 (Homo sapiens, UniProt O00519).
T6 sequence (O00519 whole entry): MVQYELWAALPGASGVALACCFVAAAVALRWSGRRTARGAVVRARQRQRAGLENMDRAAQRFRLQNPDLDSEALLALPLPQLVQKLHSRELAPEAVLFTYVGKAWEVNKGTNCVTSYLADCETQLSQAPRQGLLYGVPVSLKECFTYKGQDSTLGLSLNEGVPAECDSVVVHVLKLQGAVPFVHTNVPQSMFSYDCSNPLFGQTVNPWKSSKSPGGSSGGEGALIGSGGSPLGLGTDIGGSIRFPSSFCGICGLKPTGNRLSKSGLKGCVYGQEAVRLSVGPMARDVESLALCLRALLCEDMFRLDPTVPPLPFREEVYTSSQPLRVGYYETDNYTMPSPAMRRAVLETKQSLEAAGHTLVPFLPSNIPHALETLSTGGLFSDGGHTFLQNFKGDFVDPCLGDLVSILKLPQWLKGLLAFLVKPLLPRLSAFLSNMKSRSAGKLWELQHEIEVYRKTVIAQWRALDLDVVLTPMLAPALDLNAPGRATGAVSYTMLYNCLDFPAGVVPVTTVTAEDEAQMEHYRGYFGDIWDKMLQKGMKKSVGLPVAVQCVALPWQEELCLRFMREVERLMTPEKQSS
Briefly: Reversible inhibition of FAAH (unknown origin).

As to `COC(=O)c1cccc(-c2cnc(C(=O)[C@H]3COc4cc(Oc5ccccc5)ccc4C3)o2)n1`, the inhibition constant (Ki) (as a rule, a measure of affinity in units of concentration, obtained from inhibition or displacement) in assay [1] stood at 41 nM.
On the same count and under the same terms, under `COC(=O)c1cccc(-c2cnc(C(=O)C3CCc4cc(Oc5ccccc5)ccc4O3)o2)n1` (single isomer, unassigned; enantiomer 1) stands 94 nM; under `COC(=O)c1cccc(-c2cnc(C(=O)C3CCc4cc(Oc5ccccc5)ccc4O3)o2)n1` (single isomer, unassigned; enantiomer 2), 210 nM.
On to `O=C(c1ncc(-c2ccccn2)o1)[C@H]1COc2cc(-c3ccccc3)ccc2C1`, for which the Ki in [1] came out at 23 nM.
As to `O=C(c1ncc(-c2ccccn2)o1)[C@H]1CCc2cc(Oc3ccccc3)ccc2C1`, the Ki in [1] was found to be 4.4 nM.
With `O=C(c1ncc(-c2ccccn2)o1)C1CCc2cc(Oc3ccccc3)ccc2O1` (single isomer, unassigned) [listing 1 of 2 here], the Ratio IC50 in the assay filed under Mus musculus [2], in the assay listed under Mus musculus [3] and in the assay listed under Mus musculus [4] was more than 200 throughout.
As to `O=C(c1ncc(-c2ccccn2)o1)[C@H]1COc2cc(Oc3ccccc3)ccc2C1`, the IC50 (usually the concentration needed to halve the response being measured) in [5] is more than 100000 nM; in assay [6] it was more than 100000 nM; in assay [7], 90 nM; at Monoglyceride lipase, more than 100000 nM. The Ratio IC50 in the assay filed under Mus musculus [2], in the assay filed under Mus musculus [3] and in the assay listed under Mus musculus [4] was more than 200 throughout. Further, in assay [1], the inhibition constant Ki worked out at 18 nM.
For `O=C(c1ncco1)[C@@H]1COc2cc(OCc3ccccc3)ccc2C1`, the Ki in assay [1] amounted to 16 nM.
Still for that read-out and setting: then `O=C(c1ncco1)C1COc2cc(Oc3ccccc3)ccc2C1` (racemic), with 33 nM.
For `O=C(c1ncco1)C1CCc2cc(Oc3ccccc3)ccc2O1` (single isomer, unassigned; enantiomer 2), the Ki in [1] was 31 nM.
On the same count and under the same terms, then `O=C(c1ncc(I)o1)[C@H]1COc2cc(Oc3ccccc3)ccc2C1`, with 20 nM.
For the compound `O=C(c1ncc(-c2ccccn2)o1)C1CCc2cc(Oc3ccccc3)ccc2O1` (single isomer, unassigned) [listing 2 of 2 here], the IC50 in assay [5] was more than 100000 nM; in [6], more than 100000 nM; in assay [7], 70 nM; at Monoglyceride lipase, more than 100000 nM. Also, the inhibitory constant (Ki) in assay [1] was found to be 36 nM.
For `O=C(c1ncco1)C1CCc2cc(Oc3ccccc3)ccc2O1` (single isomer, unassigned; enantiomer 1), the Ki in assay [1] worked out at 17 nM.
Regarding `O=C(c1ncc(-c2ccccn2)o1)C1CCc2cc(Oc3ccccc3)ccc2O1` (single isomer, unassigned; enantiomer 2) [listing 1 of 2 here], the IC50 in [5] is more than 100000 nM; in assay [6] it was more than 100000 nM; in assay [7] it was 50 nM; on Monoglyceride lipase, more than 100000 nM. For the same compound, the Ki in assay [1] was found to be 120 nM.
Take `O=C(c1ncc(-c2ccccn2)o1)C1CCc2cc(Oc3ccccc3)ccc2O1` (single isomer, unassigned; enantiomer 2) [listing 2 of 2 here]: the Ratio IC50 in the assay listed under Mus musculus [2], in the assay filed under Mus musculus [3] and in the assay filed under Mus musculus [4] was more than 200 throughout.
In the case of `O=C(c1ncc(-c2ccccn2)o1)[C@@H]1COc2cc(-c3ccccc3)ccc2C1`, the inhibitory constant (Ki) in assay [1] stood at 11 nM.
The same measure, in the same setting: under `O=C(c1ncc(-c2ccccn2)o1)C1COc2cc(OCc3ccccc3)ccc2C1` (racemic) stands 17 nM.
Still for that read-out and setting: under `O=C(c1ncc(-c2ccccn2)o1)[C@@H]1COc2cc(OCc3ccccc3)ccc2C1` stands 17 nM; under `COC(=O)c1cccc(-c2cnc(C(=O)[C@@H]3COc4cc(Oc5ccccc5)ccc4C3)o2)n1`, 333 nM.
For `CCCCCCC(C)OC(=O)C(Br)C(C)=O` (configuration not stated), the inhibitory constant (Ki) in assay [8] worked out at 800 nM.
With `O=C(c1ncco1)[C@@H]1COc2cc(-c3ccccc3)ccc2C1`, the Ki in assay [1] was 32 nM.
Take `O=C(c1ncc(-c2ccccn2)o1)[C@@H]1COc2cc(Oc3ccccc3)ccc2C1`: the IC50 in assay [5] was more than 100000 nM; in [6] it was more than 100000 nM; in [7], 460 nM; on Monoglyceride lipase it was more than 100000 nM. Further, the Ratio IC50 in the assay filed under Mus musculus [2], in the assay filed under Mus musculus [3] and in the assay filed under Mus musculus [4] was more than 200 throughout. Besides, the Ki in [1] was 27 nM.
Regarding `O=C(c1ncc(-c2ccccn2)o1)[C@H]1COc2cc(OCc3ccccc3)ccc2C1`, the Ki in assay [1] amounted to 18 nM.
Still for that read-out and setting: under `O=C(c1ncc(I)o1)[C@@H]1COc2cc(Oc3ccccc3)ccc2C1` stands 31 nM.
On the same count and under the same terms, under `O=C(c1ncco1)[C@H]1COc2cc(OCc3ccccc3)ccc2C1` stands 20 nM; under `O=C(c1ncco1)[C@H]1COc2cc(-c3ccccc3)ccc2C1`, 20 nM.

Source of the values: ChEMBL document CHEMBL3259544, “α-Ketoheterocycle inhibitors of fatty acid amide hydrolase: exploration of conformational constraints in the acyl side chain” (Bioorg Med Chem, 2014).
